Structures are written as SMILES. Active and inactive are the calls of the source.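 How the source made its calls, unless noted: active means GFP response above 150% of the DMSO level; inconclusive means fewer than 70 events counted for a yeast strain; inactive means the rest.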

The nature of assay [1]: hit retest on RPL19A-GFP reporter strain – cell-based, S. cerevisiae, flow cytometry, cherry picks, mother/daughter gates, confirmation (AID 2270;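 active means GFP response below 50% of the DMSO control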). Conditions: 3 h, at 10 µM, stronger effect = lower value, 100 = same GFP as DMSO wells.
Assay [2] can be described thus: yeast TOR pathway reporter LAP4-GFP change – cell-based, cherry picks, flow cytometry, mother/daughter gates, confirmation (AID 2271;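 active means GFP response above 150% of the DMSO control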;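 further: ratio of sample to DMSO plate mean so 100% equals DMSO level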). Conditions: S. cerevisiae LAP4-GFP strain, 3 h, at 10 µM, stronger effect = higher value, 100 means same as DMSO control. In outline:
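System – GFP-fusion yeast strain · Amount – 0.2 OD600 cells · Buffer or medium – SC growth medium · Dosing – single test-compound dose, 10 µM final · Schedule – 3 h treatment at 30 °C with rotation · Detection – GFP by flow cytometry · Read-out – per-gate (all, mother, daughter) GFP response vs DMSO · Benchmarks – positive rapamycin (400 ng/mL), negative DMSO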
A general note: A flow cytometer gives signals particle by particle.

Assay [3] is described as follows: TOR pathway reporter MEP2-GFP, retest of hits – S. cerevisiae, flow cytometry GFP, cherry picks, confirmation (AID 2272;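 active means GFP response above 150% of the DMSO control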;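 further: ratio of well signal to plate DMSO mean so 100% equals DMSO level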). Conditions: S. cerevisiae MEP2-GFP strain, 3 h, at 10 µM, stronger effect = higher value.
A short description of assay [4]: yeast AGP1-GFP fluorescence change, single-dose – cell-based, flow cytometry, S. cerevisiae, cherry picks, confirmation (AID 2273).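 Further: median GFP channel fluorescence over the whole cell population gate.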 Conditions: S. cerevisiae AGP1-GFP strain, 3 h, at 10 µM.
Assay [5] in a line: TOR pathway CIT2 reporter hit retest – S. cerevisiae, GFP fusion, cherry picks, mother/daughter gates, confirmation (AID 2274). Conditions: S. cerevisiae CIT2-GFP strain, flow cytometry, 3 h, at 10 µM, stronger effect = higher value.
Setting [6] is: measured here: daughter cell gate.
Setting [7] is: measured here: mother cell gate.
Setting [8] is: measured here: daughter cell gate response.
The mark [9] stands for this setting: measured here: mother cell gate response.

In the case of `Cc1cc(S(=O)(=O)ON2C(=O)c3ccccc3C2=O)ccc1F`, the GFP response vs DMSO in assay [1] is 78.2% (inactive); in assay [1] (setting [6]), 84.3%; in assay [1] (setting [7]), 66.6%; in assay [3] it was 108% (inactive). The GFP response relative to DMSO in assay [2] was 153% (active); in assay [2] (setting [8]), 153%; in assay [2] (setting [9]) it was 160%. Further, the GFP response, % of DMSO in assay [4] is 105% (inactive); in assay [5], 120% (inactive); in assay [5] (setting [6]), 84.1%; in assay [5] (setting [7]), 98.7%.

`Cc1ccc(N2CC(C(=O)OCc3nnc(-c4ccccc4)o3)CC2=O)cc1` (stereo not given): the GFP response vs DMSO in assay [1] was 100% (inactive); in assay [1] (setting [6]) it was 102%; in assay [1] (setting [7]), 101%; in assay [3], 106% (inactive). In addition, the GFP response relative to DMSO was 102% (inactive) in assay [2], 104% in assay [2] (setting [8]) and 101% in assay [2] (setting [9]). Further, the GFP response, % of DMSO in assay [4] is 96.2% (inactive); in assay [5], 104% (inactive); in assay [5] (setting [6]), 104%; in assay [5] (setting [7]) it was 103%.

Turning to `O=C1c2ccsc2SCCN1Cc1ccccc1Cl`, the GFP response vs DMSO in assay [1] is 94.2% (inactive); in assay [1] (setting [6]) it was 92%; in assay [1] (setting [7]), 95.7%; in assay [3] it was 90.5% (inactive). Besides, the GFP response relative to DMSO in assay [2] is 111% (inactive); in assay [2] (setting [8]), 102%; in assay [2] (setting [9]) it was 114%. Besides, the GFP response, % of DMSO in assay [4] was 97.5% (inactive); in assay [5] it was 93% (inactive); in assay [5] (setting [6]), 93.8%; in assay [5] (setting [7]) it was 90.7%.

As to `COc1cccc(C(=O)Nc2ccc(NC(=O)c3cc4ccccc4o3)c(OC)c2)c1`, the GFP response vs DMSO in assay [1] was 100% (inactive); in assay [1] (setting [6]), 98.1%; in assay [1] (setting [7]) it was 103%; in assay [3], 102% (inactive). Besides, the GFP response relative to DMSO in assay [2] was 89% (inactive); in assay [2] (setting [8]) it was 92.5%; in assay [2] (setting [9]), 89%. Besides, the GFP response, % of DMSO was 95% (inactive) in assay [4], 108% (inactive) in assay [5], 105% in assay [5] (setting [6]) and 111% in assay [5] (setting [7]).

In the case of `CCCS(=O)(=O)N1CCC(C(=O)c2cccc(C(F)(F)F)c2)CC1`, the GFP response vs DMSO was 98.8% (inactive) in assay [1], 97% in assay [1] (setting [6]), 98.2% in assay [1] (setting [7]) and 100% (inactive) in assay [3]. In addition, the values for the GFP response relative to DMSO in assay [2], in assay [2] (setting [8]) and in assay [2] (setting [9]) were 101% (inactive), 98.7% and 102%, respectively. In addition, the GFP response, % of DMSO in assay [4] was 97.8% (inactive); in assay [5], 91.3% (inactive); in assay [5] (setting [6]), 93.2%; in assay [5] (setting [7]), 89.1%.

Consider `CCCc1[nH]nc2c1C(c1cccc(OC(=O)c3ccco3)c1)C(C#N)=C(N)O2` (stereo not given), for which the GFP response vs DMSO in assay [1] is 98.5% (inactive); in assay [1] (setting [6]), 96.7%; in assay [1] (setting [7]), 96.7%; in assay [3], 99.3% (inactive). Also, the GFP response relative to DMSO in assay [2] was 97.7% (inactive); in assay [2] (setting [8]) it was 96%; in assay [2] (setting [9]) it was 98.4%. Also, the GFP response, % of DMSO in assay [4] was 106% (inactive); in assay [5] it was 104% (inactive); in assay [5] (setting [6]), 103%; in assay [5] (setting [7]), 104%.

Consider `O=C1CC(SCc2nc3ccccc3[nH]2)C(=O)N1c1cccc(F)c1` (stereo not given), for which the GFP response vs DMSO is 98.7% (inactive) in assay [1], 99.3% in assay [1] (setting [6]), 97.5% in assay [1] (setting [7]) and 99.3% (inactive) in assay [3]. In addition, the figures for the GFP response relative to DMSO in assay [2], in assay [2] (setting [8]) and in assay [2] (setting [9]) were 104% (inactive), 105% and 105%, respectively. Further, the GFP response, % of DMSO was 102% (inactive) in assay [4], 103% (inactive) in assay [5], 103% in assay [5] (setting [6]) and 103% in assay [5] (setting [7]).

Regarding `O=C(NC(=S)NNC(=O)c1cnccn1)c1ccc(Cl)cc1`, the GFP response vs DMSO is 103% (inactive) in assay [1], 95% in assay [1] (setting [6]), 98.2% in assay [1] (setting [7]) and 114% (inactive) in assay [3]. Also, the values for the GFP response relative to DMSO in assay [2], in assay [2] (setting [8]) and in assay [2] (setting [9]) were 279% (active), 241% and 260%, respectively. Moreover, the GFP response, % of DMSO is 95.7% (inactive) in assay [4], 106% (inactive) in assay [5], 105% in assay [5] (setting [6]) and 98.2% in assay [5] (setting [7]).

Take `CNC(=O)/C(C#N)=C/c1c(N(Cc2ccccc2)Cc2ccccc2)nc2c(C)cccn2c1=O`: the GFP response vs DMSO was 97.2% (inactive) in assay [1], 98.1% in assay [1] (setting [6]), 97.8% in assay [1] (setting [7]) and 112% (inactive) in assay [3]. For the same compound, the GFP response relative to DMSO in assay [2] was 94.4% (inactive); in assay [2] (setting [8]), 95.9%; in assay [2] (setting [9]) it was 93.1%. Besides, the GFP response, % of DMSO in assay [4] is 103% (inactive); in assay [5], 106% (inactive); in assay [5] (setting [6]), 108%; in assay [5] (setting [7]), 104%.

Regarding `O=c1oc2cc(Oc3c([N+](=O)[O-])cc(C(F)(F)F)cc3[N+](=O)[O-])ccc2c2c1CCCC2`, the GFP response vs DMSO in assay [1] is 95.4% (inactive); in assay [1] (setting [6]), 90.7%; in assay [1] (setting [7]), 86.8%; in assay [3] it was 105% (inactive). Further, the GFP response relative to DMSO was 246% (active) in assay [2], 153% in assay [2] (setting [8]) and 249% in assay [2] (setting [9]). Also, the GFP response, % of DMSO was 108% (inactive) in assay [4], 100% (inactive) in assay [5], 97.4% in assay [5] (setting [6]) and 94.4% in assay [5] (setting [7]).

Regarding `CC(=O)Nc1cccc(C(=O)/C=C/c2ccc(C)cc2)c1`, the GFP response vs DMSO in assay [1] was 95.8% (inactive); in assay [1] (setting [6]), 96.8%; in assay [1] (setting [7]), 95.1%; in assay [3] it was 110% (inactive). Besides, the GFP response relative to DMSO is 117% (inactive) in assay [2], 115% in assay [2] (setting [8]) and 120% in assay [2] (setting [9]). For the same compound, the GFP response, % of DMSO in assay [4] is 102% (inactive); in assay [5], 103% (inactive); in assay [5] (setting [6]), 103%; in assay [5] (setting [7]), 102%.

On to `NC(=O)c1ccccc1-c1nc(-c2ccccc2)no1`, for which the GFP response vs DMSO was 97.6% (inactive) in assay [1], 96.1% in assay [1] (setting [6]), 96.7% in assay [1] (setting [7]) and 109% (inactive) in assay [3]. In addition, the GFP response relative to DMSO in assay [2] is 101% (inactive); in assay [2] (setting [8]), 97.5%; in assay [2] (setting [9]), 102%. Besides, the GFP response, % of DMSO in assay [4] is 102% (inactive); in assay [5], 105% (inactive); in assay [5] (setting [6]), 101%; in assay [5] (setting [7]), 104%.

With `COC(=O)c1ccc(/C=C/C(=O)c2ccc(OC)cc2)cc1`, the GFP response vs DMSO in assay [1] was 99.9% (inactive); in assay [1] (setting [6]), 97.8%; in assay [1] (setting [7]), 101%; in assay [3], 104% (inactive). Besides, the GFP response relative to DMSO in assay [2] was 114% (inactive); in assay [2] (setting [8]), 108%; in assay [2] (setting [9]) it was 111%. The GFP response, % of DMSO was 94.9% (inactive) in assay [4], 99.3% (inactive) in assay [5], 100% in assay [5] (setting [6]) and 99.1% in assay [5] (setting [7]).

Take `COc1ccc(C(=O)/C=C/c2ccccc2C(F)(F)F)cc1`: the GFP response vs DMSO was 100% (inactive) in assay [1], 99.1% in assay [1] (setting [6]), 99.5% in assay [1] (setting [7]) and 100% (inactive) in assay [3]. The GFP response relative to DMSO in assay [2] is 99.2% (inactive); in assay [2] (setting [8]), 99.2%; in assay [2] (setting [9]), 98.3%. For the same compound, the GFP response, % of DMSO in assay [4] was 99.7% (inactive); in assay [5] it was 107% (inactive); in assay [5] (setting [6]) it was 106%; in assay [5] (setting [7]), 107%.

Consider `O=C(Nc1c2ccccc2nc2ccccc12)C(Cl)(Cl)Cl`, for which the GFP response vs DMSO in assay [1] is 91.7% (inactive); in assay [1] (setting [6]) it was 77.9%; in assay [1] (setting [7]), 83.4%; in assay [3], 98.8% (inactive). The results for the GFP response relative to DMSO in assay [2], in assay [2] (setting [8]) and in assay [2] (setting [9]) were 88.7% (inactive), 87.3% and 94.1%, respectively. The GFP response, % of DMSO was 87.8% (inactive) in assay [4], 95.9% (inactive) in assay [5], 77.8% in assay [5] (setting [6]) and 70.8% in assay [5] (setting [7]).

The record behind these values is PubChem BioAssay.
